Laboratory results: ChEMBL document CHEMBL3259639, “RE12 derivatives displaying Vaccinia H1-related phosphatase (VHR) inhibition in the presence of detergent and their anti-proliferative activity against HeLa cells” (Bioorg Med Chem, 2014)
Activity calls are given as the source filed them. The rule behind the calls is not given here.

Key:
HeLa [1] = test: Antiproliferative activity against human HeLa cells after 48 hrs incubation by Alamar Blue assay; assay type: functional, cell-based
Outline: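 HeLa cells seeded at 3 x 10^3 cells/well, exposed to compounds for 48 h; Alamar Blue then added and incubated 3 h at 37 °C, 5% CO2; fluorescence read at 530 nm excitation/590 nm emission. IC50 taken from sigmoid dose-response curve.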

HeLa [2] = test: Antiproliferative activity against human HeLa cells at 20 uM after 48 hrs incubation by Alamar Blue assay; assay type: functional, cell-based
Outline: (§1)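 HeLa cells plated at 3 x 10^3 cells/well, treated 48 h at a single concentration (20 or 30 µM as per line); viability by Alamar Blue added for 3 h at 37 °C, 5% CO2, fluorescence at 530 nm ex/590 nm em; percent inhibition of proliferation.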

HeLa [3] = test: Antiproliferative activity against human HeLa cells at 30 uM after 48 hrs incubation by Alamar Blue assay; assay type: functional, cell-based; outline: as §1
[4] = target: T1, Dual specificity protein phosphatase 3 (Homo sapiens, UniProt P51452); conditions: 100 uM
Target sequence in this assay (P51452 whole entry, looked up): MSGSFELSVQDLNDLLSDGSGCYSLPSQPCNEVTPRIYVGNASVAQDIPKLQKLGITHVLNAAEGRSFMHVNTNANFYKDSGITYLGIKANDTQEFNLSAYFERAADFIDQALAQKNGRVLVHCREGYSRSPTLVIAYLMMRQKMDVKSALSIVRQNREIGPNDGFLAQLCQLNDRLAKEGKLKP

[5] = target: T1, Dual specificity protein phosphatase 3; test: Inhibition of Vaccinia H1-related phosphatase (unknown origin) by fluorescence emission assay
Outline: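 Purified VHR (22 ng) preincubated with or without compound 30 min at 37 °C in 50 mM succinate, 1 mM EDTA, 150 mM NaCl, 1 mM DTT, pH 6.0, 0.001% NP-40; reaction begun with 10 µM O-methylfluorescein phosphate, 10 min at 37 °C; product fluorescence at 485 nm ex/530 nm em; IC50 from sigmoid dose-response curve.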
Target sequence in this assay (P51452 whole entry): as the sequence (P51452 whole entry, looked up) above

[6] = target: T1, Dual specificity protein phosphatase 3; test: Inhibition of Vaccinia H1-related phosphatase (unknown origin) by fluorescence emission assay in presence of 0.001% NP-40
Target sequence in this assay (P51452 whole entry): as the sequence (P51452 whole entry, looked up) above

| SMILES | inhibition (HeLa [2]) | inhibition (HeLa [3]) | other results |
| --- | --- | --- | --- |
| Cc1cccc(CN/C(CCCCc2ccc(OCc3cccc(Cl)c3)cc2)=C2\C(=O)OC(CO)C2=O)c1 (stereo unspecified) |  |  | IC50 (HeLa [1]): 7.8 µM |
| Cc1cccc(CN/C(CCCCc2ccc(OCc3ccccc3Cl)cc2)=C2\C(=O)OC(CO)C2=O)c1 (stereo unspecified) |  |  | IC50 (HeLa [1]): 10.6 µM |
| Cc1cccc(CN/C(CCCCc2ccccc2OCc2cccc(Cl)c2)=C2\C(=O)OC(CO)C2=O)c1 (stereo unspecified) | Active | Active |  |
| CCCCCCCCCCCCCCC/C(NCc1cccc(C)c1)=C1/C(=O)OC(CO)C1=O (stereo unspecified) | Active | Active | inhibition [4]: inactive; IC50 [5]: 1.6 µM; IC50 [6]: > 100 µM |
| Cc1cccc(CN/C(CCCCc2cccc(OCc3ccccc3Cl)c2)=C2\C(=O)OC(CO)C2=O)c1 (stereo unspecified) | Active | Active |  |
| Cc1cccc(CN/C(CCCCc2ccccc2OCc2ccccc2)=C2\C(=O)OC(CO)C2=O)c1 (stereo unspecified) | Active | Active |  |
| Cc1cccc(CN/C(CCCCc2ccccc2OCc2ccc(C(F)(F)F)cc2)=C2\C(=O)OC(CO)C2=O)c1 (stereo unspecified) | Active | Active |  |
| Cc1cccc(CN/C(CCCCc2ccccc2OCc2ccccc2Cl)=C2\C(=O)OC(CO)C2=O)c1 (stereo unspecified) | Active | Active |  |
| Cc1cccc(CN/C(CCCCc2cccc(OCc3cccc(Cl)c3)c2)=C2\C(=O)OC(CO)C2=O)c1 (stereo unspecified) | Active | Active |  |
| Cc1cccc(CN/C(CCCCc2ccccc2OCc2ccc([N+](=O)[O-])cc2)=C2\C(=O)OC(CO)C2=O)c1 (stereo unspecified) | Active | Active |  |
| Cc1cccc(CN/C(CCCCc2cccc(OCc3ccc(Cl)cc3)c2)=C2\C(=O)OC(CO)C2=O)c1 (stereo unspecified) | Active | Active |  |
| Cc1cccc(CN/C(CCCCc2ccc(OCc3ccc(Cl)cc3)cc2)=C2\C(=O)OC(CO)C2=O)c1 (stereo unspecified) |  | Active |  |
| Cc1cccc(CN/C(CCCCc2ccccc2OCc2ccc(Cl)cc2)=C2\C(=O)OC(CO)C2=O)c1 (stereo unspecified) | Active | Active |  |
